From PubChem
A selection: hits, their analogues and other compounds. The true share with any hit is near 3%.
GASC-1 inh: inhibitors of GASC-1 histone demethylase, primary screen, biochemical, fluorescence, DELFIA europium | inhibition, % at 2.35 µM | 0.069% of 330,000 active | Lysine-specific demethylase 4C (Homo sapiens), Q9H3R0 | GST-JMJD2C(1-420) H3K9me3 demethylation | AID 2099, 2009;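 active means more than half of a compound's replicate wells show inhibition beyond 50%, single wells judged on their own value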;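 further: signal counts dimethyl H3K9 product captured on neutravidin plate; 0% = median of DMSO wells and 100% = 0.3 times that DMSO median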
Target sequence (Q9H3R0 1-420 limits assumed): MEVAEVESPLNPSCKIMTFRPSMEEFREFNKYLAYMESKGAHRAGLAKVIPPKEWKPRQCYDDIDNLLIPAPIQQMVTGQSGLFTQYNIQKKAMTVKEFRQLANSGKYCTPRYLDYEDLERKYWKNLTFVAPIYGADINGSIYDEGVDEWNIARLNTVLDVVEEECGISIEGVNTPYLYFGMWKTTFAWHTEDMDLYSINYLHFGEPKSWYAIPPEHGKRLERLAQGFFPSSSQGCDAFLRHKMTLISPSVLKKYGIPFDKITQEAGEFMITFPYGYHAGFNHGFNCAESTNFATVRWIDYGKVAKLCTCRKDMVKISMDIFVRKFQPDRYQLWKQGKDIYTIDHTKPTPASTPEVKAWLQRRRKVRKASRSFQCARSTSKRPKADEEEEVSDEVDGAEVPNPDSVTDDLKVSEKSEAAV
GRIN3A LBD mod: binders of NR3A ligand-binding domain, primary screen, biophysical, differential scanning fluorimetry, uHTS | Glutamate receptor ionotropic, NMDA 3A (GRIN3A) ligand-binding domain | NR3A LBD differential scanning fluorimetry, Tm shift; 0% = protein alone, 100% = glycine-bound protein | Tm shift relative to glycine control, % at 25 µM | 2.5% of 340,000 active;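 active means melting temperature shift of at least 10% of the positive control shift, at one fixed dose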
aDG glyco act: activators of alpha-DG glycosylation, primary screen, uHTS, Pro5-aDG cells, AlphaScreen | alpha-DG glycosylation AlphaScreen (IIH6); 0% Pro5, 100% B10-LARGE cell signal | 0.22% of 360,000 active | activation, % at 10 µM;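 active means activation of at least 8% versus controls, or a plate z-score of at least 8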;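 further: Pro5 are CHO cells carrying HIG-tagged alpha-DG that lacks glycosylation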
GC-B act: human GC-B receptor activators, primary screen, HEK293 GC-B cells, cGMP TR-FRET, EC30 CNP; Atrial natriuretic peptide receptor 2 (Homo sapiens), P20594; 0% at EC30 CNP, 100% saturating CNP; activation, % at 10 µM; 0.11% of 370,000 active; AID 1920062, 2024;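 active means activation at 10 µM reaching about 35% in either raw or pattern-adjusted values, limit read from the data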
GC-A act: GC-A stimulated cGMP production enhancers – HEK293 GC-A cells, cGMP TR-FRET, EC30 ANP, primary screen; activation, % at 10 µM; AID 1671463, 2021; Atrial natriuretic peptide receptor 1 (Homo sapiens), P16066; 0.14% of 370,000 active; 0% at EC30 ANP, 100% saturating ANP; in the data active means activation above about 40%
Hep lipid drop: inhibitors of hepatocyte lipid droplet formation, primary screen, imaging, high-throughput imaging, BODIPY stain; AML12 mouse hepatocytes, oleate lipid droplets; inhibition, % at 6.5 µM; 0.4% of 240,000 active; AID 1656, 2009;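 active means lipid droplet intensity inhibited by at least 50%, with more than 500 cells counted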
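Assay system: AML12 hepatocytes (mouse); Probe or stimulus: oleic acid at 100 µM to induce lipid droplet formation; Dosing: compound at 6.5 µM only; Schedule: compound with oleate, overnight; Detection: fluorescence imaging, 20x objective, two fields per well; Measure: % inhibition of lipid droplet signal.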
* = called active by the depositor; . = no result given; ! = not confirmed by another sample.

SMILES	GASC-1 inh	GRIN3A LBD mod	aDG glyco act	GC-B act	GC-A act	Hep lipid drop
Cc1ccc(NC(=O)/C(=C\c2cccc([N+](=O)[O-])c2)NC(=O)c2cccs2)cc1	1.6	0.8	-0.2	5.2	1.6	.
Cc1cn(CC(=O)NCc2ccc(N(C)C)cc2)c(=O)[nH]c1=O	.	3.9	3.7	-3.0	-0.5	.
O=C(Nc1ccc2c(c1)Cc1ccccc1-2)c1cccnc1	8.0	21.4*	0.3	-4.1	-6.8	-21.9
CN(C)S(=O)(=O)c1cccc(NC(=S)Nc2cc(Cl)cc(Cl)c2)c1	-0.8	11.3*	-0.2	2.6	4.8	-0.6
Cc1nc2ccccc2nc1N/N=C/c1ccc(O)cc1	0.0	11.5*	0.2	1.6	-3.4	-13.6
Cc1ccc(NC(=O)c2cccs2)cc1NC(=O)c1ccco1	-11.2	3.3	0.0	-2.0	4.3	11.2
COc1ccc([N+](=O)[O-])cc1NC(=O)CC1SC(=Nc2cccc(C)c2C)N(/N=C/c2cccc(OC)c2OC)C1=O (stereo unspecified)	-1.9	21.3*!	-0.6	1.8	0.1	0.4
COc1ccc(NC(=S)NC(NC(=O)c2ccc(Cl)cc2Cl)C(Cl)(Cl)Cl)c([N+](=O)[O-])c1 (stereo unspecified)	-3.0	10.9*	-0.1	-0.4	-5.6	-4.3
COc1ccc(NC(=S)NNc2ccc([N+](=O)[O-])cc2S(=O)(=O)Nc2ccc(C)cc2C)cc1	-3.8	22.5*	-0.5	11.4	0.2	-13.7
COc1ccc(/C=N/NC(=O)CNC(=O)c2ccc3c(c2)OCCO3)c(C(=O)O)c1OC	-4.9	-0.2	0.0	3.1	4.4	-0.7
O=C(c1cscn1)N1CCC(Oc2cccnc2)CC1	.	.	.	-4.1	3.5	.
Cc1noc(C)c1C(=O)N1CCC1(C)C(=O)NS(=O)(=O)Cc1cccc(Cl)c1 (stereo unspecified)	.	.	-0.1	1.8	-2.2	.
O=[N+]([O-])c1ccc(/C=N/Nc2cc(Cl)nc(-c3ccccc3)n2)cc1	3.8	-0.6	-0.5	-0.4	-1.9	.
O=C(/C=C/c1ccc2c(c1)OCO2)Nc1nc2ccc(F)cc2s1	3.7	0.3	-0.2	0.3	-0.4	-12.0
COc1cc(/C=N/NC(=O)c2c(C)nnn2-c2nonc2N)ccc1O	5.9	13.5*	0.2	0.2	0.5	2.6
COCCNC(=O)C1(C)Cc2c(-c3ccc4c(c3)OCO4)ccnc2O1 (stereo unspecified)	.	.	-0.1	-2.2	1.2	.
c1ccc(OCCSc2nc3ccccc3o2)cc1	4.3	1.3	0.0	-3.5	-1.9	.
COc1cc(NC(=O)c2ccccc2)c(OC)cc1Cl	-2.8	-0.9	0.6	-5.4	3.3	-3.6
COc1cc(NC(=O)c2ccc3snnc3c2)cc(OC)c1	10.3	18.9*	0.0	-3.9	-0.5	0.5
COc1ccc(OC)c(/C=N/NC(=O)c2[nH]nc3c2CCc2ccccc2-3)c1	6.6	9.8	-0.5	16.4	15.7	-1.2
Cn1cc(/C=C2\SC(=S)N(NC(=O)c3ccccc3Cl)C2=O)c2ccccc21	4.1	12.2*	0.0	-8.5	1.7	5.4
COc1ccc(-c2cc(C(F)(F)F)nc(SCc3cccc(C(=O)O)c3)n2)cc1	-0.3	-399.0	1.6	-1.2	4.3	.
COc1cc(/C=C2\SC(=S)N(NC(=O)c3ccc(O)cc3)C2=O)ccc1O	-18.5	6.3	-0.1	-5.4	-0.8	.
CN(C)c1ccc(C(CNS(=O)(=O)c2ccc(F)c(F)c2)c2c[nH]c3ccccc23)cc1 (stereo unspecified)	-5.0	22.5*	-0.4	3.0	-9.4	14.1
COc1ccccc1NC(=O)c1ccc(S(=O)(=O)N2CCCC(C)C2)cc1 (stereo unspecified)	-7.0	1.1	0.1	-3.5	-2.7	5.9
